Laboratory results reported in ChEMBL document CHEMBL3243935, “Analgesic and tranquilizing activity of 5,8-disubstituted 2-aminomethyl-3,4-dihydronaphthalenes” (J Med Chem, 1978).
Active and inactive are the calls of the source.

How the values were obtained:
[1] = Toxicity in ip dosed Swiss CD mouse measured 0.5 to 2 hrs post treatment; assay type: organism-based; settings: in vivo
[2] = system: Mus musculus; assay: Analgesic activity in Swiss CD mouse assessed as elevation of response latency at 32 mg/kg, ip measured 2 hrs post treatment by tail flick method relative to control; assay type: functional; settings: route intraperitoneal
Method in brief: (§1)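 Male mice, about 20 g, dosed ip in saline (solution or suspension). High-intensity heat was focused on the tail, and latency to a sudden tail flick was timed, with a 10-s cutoff. Tests ran at 0.5 and 2 h post-dose, with at least ten mice per dose. Percent control = mean latency ÷ mean control latency × 100; 200% was the lower bound of activity.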

[3] = system: Mus musculus; assay: Analgesic activity in Swiss CD mouse assessed as elevation of response latency at 32 mg/kg, ip measured 0.5 hr post treatment by tail flick method relative to control; assay type: functional; settings: route intraperitoneal; method in brief: as §1
[4] = system: Mus musculus; assay: Analgesic activity in Swiss CD mouse at 32 mg/kg, ip measured 0.5 hr post treatment by hot-plate method relative to control; assay type: functional; settings: route intraperitoneal
Method in brief: (§2)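 Male mice, about 20 g, dosed ip in saline. Each mouse was dropped into a glass cylinder on an aluminium plate held at 57 °C. Latency to the first flick of a hind foot was timed at 0.5 and 2 h post-dose, with a 10-s cutoff. At least ten mice per dose. Percent control = mean latency ÷ mean control latency × 100; 200% was the lower bound of activity.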

[5] = system: Mus musculus; assay: Analgesic activity in Swiss CD mouse at 32 mg/kg, ip measured 2 hrs post treatment by hot-plate method relative to control; assay type: functional; settings: route intraperitoneal; method in brief: as §2
[6] = system: Mus musculus; assay: Analgesic activity in Swiss CD mouse at 100 mg/kg, ip measured 0.5 hr post treatment by hot-plate method relative to control; assay type: functional; settings: route intraperitoneal; method in brief: as §2
[7] = system: Mus musculus; assay: Analgesic activity in Swiss CD mouse assessed as elevation of response latency at 100 mg/kg, ip measured 2 hrs post treatment by tail flick method relative to control; assay type: functional; settings: route intraperitoneal; method in brief: as §1
[8] = system: Mus musculus; assay: Analgesic activity in Swiss CD mouse at 100 mg/kg, ip measured 2 hrs post treatment by hot-plate method relative to control; assay type: functional; settings: route intraperitoneal; method in brief: as §2
[9] = system: Rattus norvegicus; assay: Analgesic activity in Sprague-Dawley CD rat at 32 mg/kg, ip measured 0.5 to 2 hrs post treatment by flinch-jump method relative to control; assay type: functional, organism-based; design: dose 32 mg/kg
Method in brief: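 Male rats, 200-300 g, dosed ip (saline solution or suspension). A single rising series of 1-s foot shocks was given just before and at 0.5 and 2 h after dosing. The minimum shock intensity (mA) evoking each behaviour was recorded. No response at the 2.2-mA level counted as activity. At least five rats per dose.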

[10] = system: Mus musculus; assay: Analgesic activity in Swiss CD mouse assessed as elevation of response latency at 100 mg/kg, ip measured 0.5 hr post treatment by tail flick method relative to control; assay type: functional; settings: route intraperitoneal; method in brief: as §1
[11] = system: Rattus norvegicus; assay: Neuroleptic activity in ip dosed Sprague-Dawley CD rat assessed as reversal of amphetamine-induced stereotypy compound administered 1hr prior challenge; assay type: functional
Method in brief: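 Rats dosed ip, then given amphetamine sulfate 5 mg/kg 1 h later. The ED50 is the dose that reverses the amphetamine-induced stereotypy.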

[12] = system: Rattus norvegicus; assay: Neuroleptic activity in decarboxylase-inhibited Sprague-Dawley CD rat brain assessed as increase in DOPA accumulation at 0.01 mmol/kg relative to control; assay type: functional; design: scale not given: the % may be the effect or the level left
[13] = system: Mus musculus; assay: Analgesic activity in ip dosed Swiss CD mouse by hot-plate method relative to control in presence of naloxone; assay type: functional, organism-based
[14] = system: Mus musculus; assay: Analgesic activity in ip dosed Swiss CD mouse by tail flick method relative to control in presence of naloxone; assay type: functional, organism-based
[15] = species: Canis familiaris; assay: Analgesic activity in dog assessed as increase in response threshold by radiant heat method; assay type: functional, organism-based; settings: Canis lupus familiaris
Method in brief: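 Male mongrel dogs (9-12 kg) given drug sc or orally; radiant heat threshold read as reflex fasciculations of the back muscles. Tested at 0.5 and 2 h after dosing, with the end point expressed as percent of control latency.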

[16] = species: Mus musculus; assay: Toxicity in Swiss CD mouse assessed as Straub tail symptom; assay type: organism-based; settings: in vivo
[17] = species: Rattus norvegicus; assay: Toxicity in Sprague-Dawley CD rat assessed as Straub tail symptom; assay type: organism-based; settings: in vivo

SMILES	LD50 [1]	Activity [2]	Activity [3]	Activity [4]	Activity [5]	Activity [6]	Activity [7]	Activity [8]	Activity [10]	further results
CNCC1=Cc2c(Cl)ccc(OC)c2CC1.Cl	32 mg/kg	127%	163%	139%	120%					
COc1ccc(Cl)c2c1CCC(CN1CCCC(C(N)=O)C1)=C2.Cl (stereo not drawn)						197%	106%	170%	91%	Activity [9]: inactive
COc1ccc(Cl)c2c1CCC(CN1CCC(C)CC1)=C2.Cl	32 mg/kg	115%	128%	158%	135%					
Cc1cc(C)c2c(c1)C=C(CN1CCCC1)CC2.Cl	32 mg/kg	126%	124%	126%	120%					
CCN(CC)C(=O)C1CCCN(CC2=Cc3c(Cl)ccc(OC)c3CC2)C1.Cl.O (stereo not drawn)						107%	214%	175%	250%	Activity [9]: inactive
COc1ccc(C)c2c1CCC(CN1CCCC1)=C2.Cl	32 mg/kg	135%	177%	177%	145%					
COc1ccc(Cl)c2c1CCC(CN1CCC3(CC1)C(=O)NCN3c1ccccc1)=C2										ED50 [11]: 1 mg/kg; Activity [12]: 154%
COc1ccc(Cl)c2c1CCC(CN1CCC(C(N)=O)CC1)=C2.O						314%	132%	329%	274%	Activity [13]: inactive; Activity [14]: inactive; Activity [15]: inactive; Activity [16]: Non-toxic; Activity [17]: Non-toxic
COc1ccc(Cl)c2c1CCC(CN1CCC(OC(C)=O)(c3ccccc3)CC1)=C2.Cl.O	32 mg/kg	320%	317%	315%	345%					Activity [13]: inactive; Activity [14]: inactive; Activity [16]: Toxic; Activity [17]: Toxic
COc1ccc(OC)c2c1C=C(CN1CCCC1)CC2.Cl	32 mg/kg	99%	111%	177%	132%					
COc1ccc(Cl)c2c1CCC(CN1CCC(C(=O)N3CCCC3)CC1)=C2.Cl.O						213%	172%	155%	262%	Activity [12]: 332%
CN1CCN(CC/C=C2/c3ccccc3Sc3ccc(S(=O)(=O)N(C)C)cc32)CC1 [THIOTHIXENE]										ED50 [11]: 0.32 mg/kg
COc1ccc(Cl)c2c1CCC(CN1CCC(O)CC1)=C2.Cl						174%	180%	142%	239%	
COc1ccc(Cl)c2c1CCC(CN1CCC(c3ccccc3)CC1)=C2.O						233%	106%	171%	109%	
COc1ccc(Cl)c2c1CCC(CN1CCC(C(=O)NC3CCCCC3)CC1)=C2						107%	154%	95%	219%	
Br.COc1cccc2c1CCC(CN1CCCC1)=C2	32 mg/kg	90%	80%	129%	103%					
COc1ccc(F)c2c1CCC(CN1CCCC1)=C2.Cl	32 mg/kg	141%	170%	183%	149%					
